# Most compounds without a hit are left out; they make up all but 2.3% or so of the library.
# CSN deneddyl inh – blocks human CSN-mediated cullin deneddylation; Q92905; Purified CSN, SCF-Nedd8-OG deneddylation, fluorescence polarization; inhibition, % at 12.5 µM; hit rate 0.38% among 360,000; AID 651999;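 active = pattern-corrected inhibition above about 35%, with an unprinted fluorescence ratio check between 0.5 and 1.5, limit read from the data, passing the limit was not always enough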;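 also: 0% = enzyme with substrate and 100% = substrate without enzyme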
# Target sequence (Q92905 whole entry, looked up, one chain of several): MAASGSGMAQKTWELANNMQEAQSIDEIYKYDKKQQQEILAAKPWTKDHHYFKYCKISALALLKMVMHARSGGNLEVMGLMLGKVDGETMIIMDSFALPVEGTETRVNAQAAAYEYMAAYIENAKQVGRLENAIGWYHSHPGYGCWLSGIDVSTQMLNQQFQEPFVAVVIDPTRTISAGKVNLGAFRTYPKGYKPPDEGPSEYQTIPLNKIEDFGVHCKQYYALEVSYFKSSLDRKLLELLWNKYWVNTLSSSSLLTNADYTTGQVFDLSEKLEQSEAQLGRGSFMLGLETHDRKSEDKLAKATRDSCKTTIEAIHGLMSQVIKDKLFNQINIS
#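 Test system: purified human Csn5 enzyme expressed in HEK293T cells. Amount: 0.24 nM enzyme. Reagent: SCFSkp2-Nedd8OG substrate at 10 nM final. Schedule: 90 min incubation of compound, enzyme and substrate at room temperature. Detection: fluorescence polarization. Read-out: % inhibition of substrate cleavage by Csn5.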
# TPT1 inh – blocks Candida albicans tRNA 2'-phosphotransferase | recombinant caTPT1, FP RNA substrate dephosphorylation | inhibition, % at 5 µM | hit rate 0.81% among 300,000 | AID 1962;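 active = inhibition above the mean of all tested compounds plus 3 SD, set per screening campaign, cut at about 24% in these data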;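 also: plate controls were DMSO alone for no effect and ferristatin control at 100 nM for full effect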
# Rpn11 inh – Rpn11 (human) deubiquitinase inhibition. O00487. hit rate 0.59% among 360,000. inhibition, % at 20 µM. human 26S proteasome, Ub4-pepOG fluorescence polarization; 20S core pre-blocked with epoxomicin;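 active = inhibition at 20 µM, scaled to each plate's controls, above about 33%, limit read from the data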
# Target sequence (O00487 whole entry, looked up): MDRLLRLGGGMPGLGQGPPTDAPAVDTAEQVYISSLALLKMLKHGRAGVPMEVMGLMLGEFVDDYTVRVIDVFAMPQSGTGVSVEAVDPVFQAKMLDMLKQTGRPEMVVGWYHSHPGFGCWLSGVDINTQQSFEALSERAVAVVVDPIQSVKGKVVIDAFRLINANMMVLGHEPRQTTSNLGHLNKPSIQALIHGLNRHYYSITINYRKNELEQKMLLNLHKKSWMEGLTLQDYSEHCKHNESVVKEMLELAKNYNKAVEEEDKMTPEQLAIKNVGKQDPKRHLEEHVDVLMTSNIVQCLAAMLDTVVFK
# Myeloid diff 2 – myeloid differentiation induction; calls only at 10 µM; hit rate 1% among 360,000; ER-HoxA9 myeloid progenitors, lysozyme-GFP differentiation, flow cytometry;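 active = normalized GFP-positive differentiation at or above the plate's own cutoff, the solvent-only control mean plus 3 SD; inconclusive = no clear call, values can overlap the other calls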;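 also: cells exposed to compound for four days before flow analysis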
# HNF4A DNA FP – change in binding of human HNF4 alpha to DNA. P41235. HNF4a-FITC DNA binding, fluorescence polarization, 1 h. activity change, % at 10 µM. hit rate 0.3% among 360,000. AID 1224865; in the data active = activity change above about 30%, passing the limit was not always enough
# Rpn11 inh conf – confirmation of human proteasome Rpn11 inhibitors. purified human 26S proteasome, Ub4-pepOG fluorescence polarization; proteasome pretreated with epoxomicin. hit rate 29% among 1,900. shares compounds with Rpn11 inh. inhibition, % at 20 µM. AID 602318
# MMP-2 inh – counter-screen for RPN11 inhibitors: inhibition of human MMP-2 | shares compounds with Rpn11 inh | recombinant MMP-2, FRET peptide cleavage fluorescence | inhibition, % at 20 µM | hit rate 4% among 1,900 | AID 602330;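 also: human MMP-2 activated beforehand with APMA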
# Thrombin inh – blocks bovine thrombin, flagging nonselective RPN11 hits. shares compounds with Rpn11 inh. bovine thrombin cleavage of Ub4-pepOG, fluorescence polarization. inhibition, % at 20 µM. hit rate 13% among 1,900. AID 602333;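 active = mean inhibition at least 40% at 20 µM, or signal 3 deviations below plate average, so some actives read negative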;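 also: plate controls were thrombin with DMSO for no effect and buffer wells lacking thrombin for full effect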
# Numbers without * were called inactive; i = inactive; ? = inconclusive; . = no result shown; + = active, no number. Rule as the data show it, unless noted: active = inhibition above about 40%; inactive = the rest.
SMILES,CSN deneddyl inh,TPT1 inh,Rpn11 inh,Myeloid diff 2,HNF4A DNA FP,Rpn11 inh conf,MMP-2 inh,Thrombin inh
N/C(=N\OC(=O)c1cccc2ccccc12)c1cccc([N+](=O)[O-])c1,13.3,-5.0,81.4*,i,10.2,12.7,32.5,-6.1
CC(=O)C1=C(C)NC(SCC(=O)c2ccc(Cl)cc2Cl)=C(C#N)C1c1ccco1 (stereo not drawn),12.2,16.2,49.5*,i,14.1,13.2,-9.8,15.4
COc1ccc(CCNC(=O)CS(=O)Cc2nc(-c3cccs3)oc2C)cc1OC (stereo not drawn),-3.5,3.1,119.6*,i,2.1,11.9,-5.8,12.7
COC(=O)C[C@H]1C[C@H]2c3cc(NC(=O)NC4CCCC4)ccc3O[C@H]2[C@@H](CO)O1,1.0,.,-7.0,i,1.6,.,.,.
CCNC(=O)C1(C)CCN(C(=O)c2ccc3c(c2)OCO3)C1 (stereo not drawn),-3.6,.,5.1,i,1.4,.,.,.
COC(=O)c1ccc(Oc2nc(C(N)=O)cc(-c3ccccc3)n2)cc1,24.5,0.2,68.0*,i,7.5,34.8,1.2,-6.3
COc1ccc(NC(=O)CC(=O)Nc2ccc(OC)cc2OC)c(OC)c1,2.6,-1.2,128.9*,i,2.5,1.3,-15.2,-16.7
CC1CCCCN1C(=S)Nc1ccc2nc3n(c(=O)c2c1)CCCCC3 (stereo not drawn),3.0,-5.6,-1.4,i,-0.1,.,.,.
CN(Cc1ccccc1)C(=O)c1csc([C@@H]2C[C@H](O)[C@@H](CO)O2)n1,-0.9,.,1.9,i,0.5,.,.,.
CCCN(CCC)CC(O)Cn1cc(/C=C/C(=O)c2ccccc2)c2ccccc21 (stereo not drawn),6.2,.,39.0*,i,4.5,4.7,-21.9,12.4
COc1ccc(N2CCN(C(=O)COC(=O)Cc3cccc(OC)c3)CC2)cc1,-2.9,-0.1,1.9,i,4.2,.,.,.
CCOc1cc(C(c2c(C)[nH][nH]c2=O)c2c(C)[nH][nH]c2=O)ccc1OS(=O)(=O)c1ccc(C)cc1,2.1,-2.8,103.1*,i,12.4,20.1,16.3,-13.2
CCOc1ccc(CCNC(=O)Cn2c(=O)c3cccn3c3cccnc32)cc1,6.1,2.3,41.8*,i,1.9,1.8,-10.8,-5.0
Cc1cc(NS(=O)(=O)c2ccc(Nc3nc(-c4sc(N)nc4C)cs3)cc2)no1,73.0*,14.2,55.4*,i,2.6,23.9,28.4,-11.0
COc1ccc(S(=O)(=O)Nc2c(NC3CCCCC3)c3ccccc3oc2=O)cc1OC,-2.0,-1.3,-3.9,i,7.6,.,.,.
CCC(CC)C(=O)c1c[nH]c(C(=O)NCc2cccs2)c1,7.3,4.5,70.7*,i,4.1,-16.7,-36.3,-5.7
O[C@@H]1CN(Cc2cccs2)[C@@H](c2ccccc2)C[C@H]1n1cc(-c2ccc(F)cc2)nn1,2.8,.,2.6,i,-0.4,.,.,.
CN1CCN(C(=O)OC2CC3CC2[C@H]2CCCCN2C3=O)CC1 (stereo partly drawn),3.5,.,.,i,2.0,.,.,.
COC(=O)C[C@@H]1CC[C@@H](NC(=O)Nc2cc(F)ccc2F)[C@@H](CO)O1,3.5,.,.,i,0.2,.,.,.
CCCCSc1nnc(-c2ccc(OC)cc2)n1C,4.3,-3.1,-3.7,i,-0.8,.,.,.
O=C(N/N=C/c1ccccc1F)c1cc2c(ccc3ccccc32)o1,22.9,-0.7,149.4*,i,39.2*,99.0*,-11.0,-15.6
O=C(NCCCN1CCCC1)C1CCC(=O)N1C1CCCCC1 (stereo not drawn),-3.2,-0.5,-10.8,i,-1.7,.,.,.
CC(=O)c1ccc(NC(=O)c2ccc(COc3ccccc3[N+](=O)[O-])o2)cc1,-4.1,4.0,49.4*,i,0.1,6.8,-2.7,-29.1
Cc1cccc(N=Cc2cc3c(cc2[N+](=O)[O-])OCO3)c1,2.6,13.8,3.3,i,0.4,.,.,.
NC(=O)N/N=C/c1sc(N2CCCCC2)nc1-c1cccs1,9.8,0.8,55.7*,i,20.6,3.8,-11.1,-1.2
SMILES,CSN deneddyl inh,TPT1 inh,Rpn11 inh,Myeloid diff 2,HNF4A DNA FP,Rpn11 inh conf,MMP-2 inh,Thrombin inh
CC(CSc1nc2ccccc2s1)Cn1c(N2CCCC2)nc2c1c(=O)[nH]c(=O)n2C (stereo not drawn),-3.0,-2.0,34.5*,i,-0.7,11.1,37.1,7.7
Nc1c(-c2ccccc2)c(CSc2nc3ccccc3[nH]2)nn1-c1cccc(Cl)c1,-2.3,1.9,63.1*,i,13.0,42.4*,25.0,18.0
Cc1csc(Nc2ccc(C(=O)O)cc2)n1,4.3,14.5,5.5,i,-2.9,.,.,.
NC(=O)CC(NC(=O)Cc1ccc(Br)cc1)c1ccc(NCCc2ccc(Cl)cc2)c([N+](=O)[O-])c1 (stereo not drawn),9.8,.,45.3*,i,18.1,32.8,5.1,-0.5
CCc1nc2oc3ccccc3c(=O)c2c(=O)n1-c1ccc(C)cc1,4.7,18.7,68.1*,i,-13.2,46.5*,-18.3,22.3
CC12CCC(C/C1=N/O)C2(C)CBr (stereo not drawn),3.5,-5.8,32.1*,i,-7.7,-14.1,-50.7,-17.3
COc1ccc(-n2cccc2/C=C2/NC(=O)N(c3cccc(Cl)c3)C2=O)cc1,-11.3,3.5,41.4*,i,10.8,5.9,-18.1,3.6
O=C(NCCNC(=O)c1ccc([N+](=O)[O-])cc1)c1ccncc1,1.7,-0.9,0.4,i,0.8,.,.,.
Cc1cc(N2CCN(C(C(=O)NC3CCCC3)c3ccc(F)cc3)CC2)c2ccccc2n1 (stereo not drawn),-4.4,.,.,i,1.8,.,.,.
O=C(O)C(c1ccccc1)N1C(=O)/C(=C\c2ccc(O)c(O)c2)SC1=S (stereo not drawn),129.2,13.0,85.0*,i,-2.9,61.0*,31.1,47.5*
CCN1C[C@@H]2[C@@H]3C(=O)N(C)C(=O)[C@@H]3[C@](Cc3ccccc3)(C1=O)N2C(=O)c1ccc(Br)cc1,-0.1,.,-0.9,i,-3.1,.,.,.
O=C(Cn1cnc2c(nnn2-c2ccccc2)c1=O)NCc1ccc(F)cc1,13.0,0.0,72.6*,i,20.3,61.4*,45.6*,-8.1
FC(F)(F)c1cccc(Nc2cc(-c3ccccc3)nc3ncnn23)c1,-2.6,-2.9,0.0,i,6.1,.,.,.
Cc1c(Cc2ccccc2)sc(NC(=O)/C=C/c2cccc3ccccc23)c1C(N)=O,1.6,-1.0,37.5*,?,4.4,-5.8,-8.2,-33.3
CC(C)(C)c1nc2ccccc2c2nnc(SCC(=O)Nc3nc4ccccc4s3)n12,6.0,1.9,187.5*,i,1.4,81.2*,-0.6,-2.1
Clc1cccc(-c2nc3ccc(Br)cn3c2Cc2ccccc2)c1,8.5,.,49.9*,i,21.5,35.3,11.0,8.1
